Sampled rows, rich in hits. Any-hit rate of the full collection: about 4.1%.
KCNK3 block = human KCNK3 channel inhibition, primary screen; CHO-KCNK3 thallium flux, FluxOR fluorescence; hits give low values; B-score at 10 µM; hit rate 0.84% among 340,000; AID 602410;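 active = B-score under library mean minus 4 SD, starting fluorescence ratio at most library mean plus 5 SD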;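 note: more negative B-score means stronger inhibition of thallium flux through KCNK3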
Target sequence (O14649 whole entry, looked up): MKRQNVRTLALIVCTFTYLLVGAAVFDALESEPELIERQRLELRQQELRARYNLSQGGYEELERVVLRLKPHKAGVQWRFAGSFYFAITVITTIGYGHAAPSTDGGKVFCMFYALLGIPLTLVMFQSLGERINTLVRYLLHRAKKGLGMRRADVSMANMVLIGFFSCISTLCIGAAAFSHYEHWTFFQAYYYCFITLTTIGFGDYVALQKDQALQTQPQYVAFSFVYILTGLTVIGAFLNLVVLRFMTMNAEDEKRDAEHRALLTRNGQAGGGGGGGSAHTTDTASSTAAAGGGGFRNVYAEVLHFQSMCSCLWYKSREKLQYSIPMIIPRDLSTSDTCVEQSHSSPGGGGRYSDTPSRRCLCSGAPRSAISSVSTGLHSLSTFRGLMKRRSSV
KCNQ1 inh = human KCNQ1 channel inhibition | P51787 | hit rate 1.3% among 310,000 | B-score at 10 µM | CHO-K1 KCNQ1, FluxOR thallium flux fluorescence; hits give high values;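 active = compounds whose thallium flux B-score, printed positive for inhibition, exceeds three library SD while starting fluorescence stays within three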;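 note: channel opened by potassium depolarization with thallium stimulus after 20 min compound exposure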
hERG protect = compounds protecting human hERG from proarrhythmic drug block; hit rate 0.51% among 310,000; CHO-hERG, FluxOR thallium flux, dofetilide IC70 present; AID 1511; activation (rescue from dofetilide block), less the hit threshold, % at 10 µM; Q12809;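 active = activation above the mean of controls blocked by dofetilide plus 5 SD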;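 note: thallium influx through hERG after potassium depolarization seen as dye fluorescence rise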
KCNQ1 pot = potentiates or activates the human KCNQ1 potassium channel. CHO-K1 KCNQ1, thallium flux FluxOR fluorescence; hits give high values. B-score at 10 µM. hit rate 0.35% among 310,000;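 active = fluorescence ratio B-score, a plate-corrected score, at least three library SD, with initial intensity B-score within 5 SD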
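Assay system: stable KCNQ1 CHO-K1 line; medium: assay buffer, equal DMSO in all wells; timing: 90 min dye loading and 20 min compound exposure, both at room temperature; technique: kinetic FluxOR thallium fluorescence, 10-s 1-Hz baseline, 110-s post-stimulus read; read-out basis: B score of baseline-normalized fluorescence ratio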
KCNK9 inh = inhibitors of human KCNK9 two-pore domain potassium channel; HEK293 KCNK9, FluxOR thallium flux fluorescence; hits give low values; B-score at 10 µM; Q9NPC2; hit rate 1.2% among 310,000;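 active = ratio B-score over 3 SD below the library mean, with starting fluorescence within 5 SD of its mean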;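 note: negative B-score means less thallium flux so channel inhibition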
Target sequence (Q9NPC2 whole entry, looked up, the tested form may be a part): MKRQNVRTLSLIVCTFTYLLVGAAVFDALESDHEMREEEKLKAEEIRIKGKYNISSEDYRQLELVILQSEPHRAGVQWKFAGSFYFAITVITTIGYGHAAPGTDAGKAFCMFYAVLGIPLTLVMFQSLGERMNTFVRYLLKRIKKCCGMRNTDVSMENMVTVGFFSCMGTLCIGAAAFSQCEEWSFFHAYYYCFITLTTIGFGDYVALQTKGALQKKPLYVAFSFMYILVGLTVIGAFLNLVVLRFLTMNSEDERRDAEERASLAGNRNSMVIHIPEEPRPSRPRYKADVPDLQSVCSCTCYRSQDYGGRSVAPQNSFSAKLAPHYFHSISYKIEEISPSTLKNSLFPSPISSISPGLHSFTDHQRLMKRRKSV
KCC2 mod = KCC2 (human) Cl- transport modulation | KCC2 cells, thallium flux FluoZin-2 fluorescence | B-score of Tl+ flux slope (higher = more flux/activation; lower = inhibition) at 10 µM | hit rate 2.2% among 190,000 | AID 1456;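 active = thallium flux slope and its plate-corrected score both differing from the plate sample mean at a set confidence after two filtering rounds, in either direction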;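 note: slope of fluorescence scaled to starting intensity during 10 to 20 s after thallium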
KCNQ1 inh valid = human KCNQ1 channel inhibition, validation assay; inhibition, % at 10 µM; AID 588353; KCNQ1 cell line, FluxOR thallium flux fluorescence; hit rate 93% among 1,600; shares compounds with KCNQ1 inh;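 active = primary screen active, with duplicate mean exceeding buffer control mean plus 3 SD of buffer wells, cut at about 28% in these data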;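 note: 0% = buffer control ratio and 100% = XE991 inhibitor control ratio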
CHO KCNQ1 ctr = activity in parental CHO cells lacking KCNQ1. shares compounds with KCNQ1 inh. parental CHO-K1, FluxOR thallium flux fluorescence ratio; hits give low values; zero means no signal rise above baseline. fluorescence ratio (Tl flux) at 10 µM. hit rate 21% among 1,600;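 active = mean of duplicate thallium-flux fluorescence ratios in parental host cells more than 5 SD below the buffer control mean, cut at about 0.38 in these data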;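 note: ratio is peak minus minimum fluorescence divided by baseline fluorescence; actives read low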
KCNQ1 ephys val = confirmation of human KCNQ1 potassium channel inhibitors by electrophysiology; shares compounds with KCNQ1 inh; KCNQ1-CHO cells, automated patch clamp current; calls only at 10 µM; hit rate 20% among 490;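 active = KCNQ1 current drop exceeding 3 SD of negative control wells, seen in both duplicate runs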;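 note: steady state current during a 2 s step from -80 to +40 mV; negative values mean current inhibition and positive values mean potentiation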
KCNQ2 spec = rat KCNQ2 inhibition in KCNQ1 inhibitor specificity screen; shares compounds with KCNQ1 inh; hit rate 71% among 1,600; inhibition, % at 10 µM; KCNQ2 cells, FluxOR thallium flux fluorescence;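 active = mean percent inhibition of the KCNQ2 thallium signal more than 5 SD above the buffer-only control wells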;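 note: KCNQ2 expressed in CHO cells; 0% = buffer control wells and 100% = XE-991 inhibitor control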
KCNQ1 KCNE1 spec = KCNQ1 inhibitor that also blocks human KCNQ1/KCNE1 channel. hit rate 77% among 1,600. inhibition, % at 10 µM. AID 652147. KCNQ1/KCNE1 cells, FluxOR thallium flux fluorescence. shares compounds with KCNQ1 inh;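 active = mean percent inhibition of duplicate wells above the buffer-only control mean plus 3 SD of those controls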;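 note: 0% = buffer only wells and 100% = XE-991 inhibitor control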
KCNK9 inh conf = confirmation of human KCNK9 potassium channel inhibitors | HEK293 KCNK9 cells, FluxOR thallium flux fluorescence | hit rate 43% among 4,900 | inhibition, % at 10 µM | shares compounds with KCNK9 inh;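 active = thallium signal inhibited by more than 5 SD of the compound-free buffer control wells, on both duplicate plates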;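 note: 0% = assay buffer control wells without compound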
Kir21 sel = selectivity of KCNK9 modulators against mouse Kir2.1; shares compounds with KCNK9 inh; Kir2.1 cells, FluxOR thallium flux fluorescence; inhibition, % at 10 µM; hit rate 4% among 4,900;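 active = thallium signal drop more than 5 SD beyond the mean of the no-compound control wells, seen in both duplicate plates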;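 note: signal is fluorescence rise after thallium addition divided by baseline fluorescence; plate controls were assay buffer only for no effect and full block by chlorpromazine control for full effect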
KCNK9 uninduced = second check of KCNK9 modulator effects in non-induced HEK293 cells; shares compounds with KCNK9 inh; FluxOR thallium flux; inhibition, % at 10 µM; hit rate 40% among 4,900;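 active = thallium signal drop beyond 5 SD of the untreated control mean, on both duplicate plates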;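 note: plate controls were buffer only IC0 wells for no effect and SID17386958 at its maximal inhibitory level for full effect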
* marks the source's active call; other numbers are inactive results; i = inactive; . = no result shown; + = active, no number.

SMILES | KCNK3 block | KCNQ1 inh | hERG protect | KCNQ1 pot | KCNK9 inh | KCC2 mod | KCNQ1 inh valid | CHO KCNQ1 ctr | KCNQ2 spec | KCNQ1 KCNE1 spec | others
Cc1cc(NC2CCCCC2)nc2ccccc12 | i | 6* | -19 | i | i | . | 58* | 0.45 | 59%* | 49%*
CCCNC(=O)c1onc(CSc2ccc(Cl)cc2)c1C(=O)NCCC(C)C | i | i | -8 | i | i | . | . | . | . | . | KCNK9 inh conf=i;Kir21 sel=i;KCNK9 uninduced=i
COc1ccc(CN2CCN(C(=O)CCC(=O)c3ccc(C)s3)CC2)cc1OC | i | . | . | . | . | . | . | . | . | .
COc1cc(/C=C/c2nnc3c4ccccc4ncn23)cc(OC)c1OC | i | 6* | -5 | i | i | 0.015 | 44* | 0.54 | 60%* | 34%*
O=C(Cn1cnc2cc([N+](=O)[O-])ccc2c1=O)Nc1ccc(N2CCOCC2)cc1 | i | i | -7 | i | i | 0.92 | . | . | . | .
Cc1cc(NC(=S)Nc2cccnc2)ccc1Br | i | 10* | -24 | i | i | 0.69 | 67* | 0.49 | i | i
CCCc1cc(NCc2ccccn2)n2nc(C)c(-c3ccccc3)c2n1 | i | 8* | -16 | i | i | -0.71 | 56* | 0.42 | 108%* | 84%*
CCC(C)c1ccc(NC(=S)NCc2ccccc2OC)cc1 (stereo not given) | i | 9* | -23 | i | i | -0.66 | 62* | 0.52 | 69%* | 66%*
COc1ccc2c(c1)O[C@H](c1ccc3c(c1)OCO3)[C@@H](O)C2=O | i | i | -8 | i | i | -0.042 | . | . | . | .
O=C(O)CC(CN1C(=O)c2ccccc2C1=O)c1ccccc1 (stereo not given) | i | i | -5 | i | i | . | . | . | . | .
CC(C)(C)OC(=O)N1CCCC(C(=O)CC#N)C1 (stereo not given) | i | 9* | -11 | i | i | 0.11 | 96* | 0.49 | 109%* | 188%* | KCNQ1 ephys val=i
CC(C)CN1C(=O)C(=Nc2cccnc2)c2ccccc21 | i | i | -9 | i | i | -0.94 | . | . | . | .
Cc1cccc(NC(=O)COc2ccccc2C(=O)NC(C)c2ccccc2)c1 (stereo not given) | i | 7* | -7 | i | i | . | 130* | 0.4 | i | 190%*
O=c1c2ccccc2nc(SCc2cccc(F)c2)n1C1CCCC1 | i | 7* | -19 | i | i | 0.93 | 96* | 0.49 | 81%* | 114%* | KCNQ1 ephys val=i
CCCCC(=O)N(c1ccc(C(=O)O)cc1)c1nc(-c2ccc(Cl)cc2)c(CC)s1 | i | i | -10 | i | i | -1.8 | . | . | . | . | KCNK9 inh conf=i;Kir21 sel=i;KCNK9 uninduced=i
O=C(COc1ccccc1)Nc1cccc(-c2ccc(N3CCOCC3)nn2)c1 | i | i | -13 | i | i | . | . | . | . | .
O=C(CSc1nc(-c2ccc(Cl)cc2)[nH]c(=O)n1)Nc1cccc(Cl)c1 | i | 7* | -7 | i | i | -3.5 | 116* | 0.48 | i | i | KCNQ1 ephys val=i;KCNK9 inh conf=i;Kir21 sel=i;KCNK9 uninduced=i
COc1ccc(OC)c(Cc2nnc(CCC(=O)N3CCCCC3c3nccs3)o2)c1 (stereo not given) | i | i | -11 | i | i | 0.51 | . | . | . | .
O=C(Nc1cccc(-c2csc(Nc3ccccc3)n2)c1)c1ccccc1 | i | i | -19 | i | i | -0.0074 | . | . | . | . | KCNK9 inh conf=i;Kir21 sel=i;KCNK9 uninduced=i
COc1cccc(COC(=O)c2c(C)nn(-c3ccccc3)c2Cl)c1OC | i | 7* | -9 | i | i | . | 114* | 0.42 | 116%* | 99%* | KCNQ1 ephys val=i
O=C(O)C/C(=C\c1ccc(N2CCOCC2)c([N+](=O)[O-])c1)c1nc2ccccc2s1 | i | i | 2 | i | i | . | . | . | . | .
CCN1CCN(c2ccc(S(=O)(=O)N3CCCCC3)cc2NC(=O)c2ccc([N+](=O)[O-])s2)CC1 | i | i | -12 | i | i | . | . | . | . | .
Cc1nc(N2CCN(c3ccccn3)CC2)c2c(C)c(C(=O)Nc3ccc(Br)cc3C)sc2n1 | i | 7* | -13 | i | i | . | 82* | 0.45 | 98%* | 104%*
Fc1cccc(NC(=S)NCCc2ccccc2)c1 | i | 7* | -9 | i | i | -0.64 | 52* | 0.56 | 62%* | i
Nc1nc(Cl)nc2c1ncn2C1CC(O)C(CO)O1 (stereo not given) | i | i | -3 | i | i | . | . | . | . | .
SMILES | KCNK3 block | KCNQ1 inh | hERG protect | KCNQ1 pot | KCNK9 inh | KCC2 mod | KCNQ1 inh valid | CHO KCNQ1 ctr | KCNQ2 spec | KCNQ1 KCNE1 spec | others
CC1CCC(NC(=O)COC(=O)C2=NN(c3ccccc3)C(=O)CC2)CC1 (stereo not given) | i | . | . | . | . | . | . | . | . | .
COc1ccc(C(c2c(O)ccc3ccccc23)N2CCOCC2)c(OC)c1 (stereo not given) | i | 7* | -31 | i | i | . | 113* | 0.35* | 108%* | 142%*
O=C1Nc2c(Cl)cc(Cl)cc2C1=O | i | . | . | . | . | . | . | . | . | .
CN1CCN(C(=O)CCCN2C(=O)/C(=C/c3cccc(Br)c3)SC2=S)CC1 | i | i | -21 | i | i | . | . | . | . | . | KCNK9 inh conf=i;Kir21 sel=i;KCNK9 uninduced=i
Cc1cc(=O)oc2cc(NC(=O)c3cc(F)ccc3F)ccc12 | i | . | . | . | . | . | . | . | . | .
CCc1nccn1S(=O)(=O)c1ccccc1[N+](=O)[O-] | i | i | -9 | i | i | . | . | . | . | .
C=CCNC(=S)Nc1ccc(OC(F)F)c(Cl)c1 | i | 9* | -13 | i | i | 0.38 | 0 | 0.53 | 61%* | i
C(C#CCN1CCOCC1)#CCN1CCOCC1 | i | . | . | . | . | . | . | . | . | .
CCOC(=O)c1cccc(NC(=O)c2ccc(NC(=O)c3ccco3)cc2)c1 | i | i | -9 | i | i | . | . | . | . | .
CCCC[C@@H]1CCCO[C@@](C(=O)NCc2ccc(C)o2)(C(F)(F)F)C1 | i | i | -9 | i | i | . | . | . | . | . | KCNK9 inh conf=i;Kir21 sel=i;KCNK9 uninduced=i
CN1C[C@@H]2[C@@H]3C(=O)N(C)C(=O)[C@@H]3[C@](C)(C1=O)N2C(=O)c1ccc(Cl)c(Cl)c1 | i | . | . | . | . | . | . | . | . | .
Cc1cc2c(cc1C)N(Cc1ccc(Cl)cc1)C1=NCCCN12 | i | 7* | -16 | i | i | . | 91* | 0.41 | 105%* | 98%* | KCNQ1 ephys val=+

Screening results: PubChem BioAssay, several laboratories
